{"source": "ChEMBL document CHEMBL4513216", "about": "“Probing the Open Global Health Chemical Diversity Library for Multistage-Active Starting Points for Next-Generation Antimalarials” (ACS Infect Dis, 2020)"}
{"assay": "Toxicity liver stage against HepG2, at 10uM", "type": "cell-based", "design": "test concentration 10 uM, cell line HepG2-A16-CD81EGFP", "settings": "human, HepG2-A16-CD81EGFP cells; read-out: INHIBITION", "in_short": "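Uninfected HepG2-A16-CD81EGFP cells, 3 × 10^3 per well, 1536-well, plated on prespotted compound at 10 μM final, parasite-free screening media added to match infected plates; puromycin 10 μM positive, DMSO 0.5% negative; run in parallel with 48 h PbLuc assay at 37 °C, 5% CO2; viability by CellTiter-Glo luminescence, normalized to controls.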", "units": {"cytotoxicity at 10 µM": "%"}}
{"smiles": "O=C(CCNC(=O)c1ccc(Cl)cc1)NCc1nc(C2CC2)no1", "cytotoxicity at 10 µM": 0.648}
{"smiles": "COc1ccc(-c2cc(C[C@@H]3C[C@H](N(C)C)C3(C)C)no2)cc1", "cytotoxicity at 10 µM": -1.3}
{"smiles": "O=C(NC[C@@H]1CCCO1)c1cccnc1N1CCCC1c1ccccn1", "note": "(some centres undefined)", "cytotoxicity at 10 µM": -1.08}
{"smiles": "Cc1nn(-c2ncnc3[nH]cnc23)c2c1C(C(C)C)CC(=O)N2", "note": "(centres undefined)", "cytotoxicity at 10 µM": 10.8}
{"smiles": "COC(=O)CNC(=O)c1cn(-c2ccccn2)c(=O)c2ccccc12", "cytotoxicity at 10 µM": 0.0537}
{"smiles": "O=C(NCCc1nccs1)[C@H](c1ccccc1)n1cnnn1", "cytotoxicity at 10 µM": -0.607}
{"smiles": "CSCC(C)(O)CNC(=O)c1cc(Cl)ccc1Cl", "note": "(centres undefined)", "cytotoxicity at 10 µM": 9.88}
{"smiles": "CCOCC(=O)N1C[C@H]2CN(CC3CC3)C(=O)[C@H]2C1", "cytotoxicity at 10 µM": 3.94}
{"smiles": "CC(C)NC(=O)N1CCCC2(CCN(c3ccccc3)C2=O)C1", "note": "(centres undefined)", "cytotoxicity at 10 µM": -2.22}
{"smiles": "CN(C)CCO[C@H]1CN(C(=O)c2ccc3c(c2)OCO3)[C@@H]2COC[C@H]12", "cytotoxicity at 10 µM": -151}
{"smiles": "O=C(c1ccoc1)N1C[C@H]2CC[C@@]3(N=C(c4ccccc4)NC3=O)[C@H]2C1", "cytotoxicity at 10 µM": 6.79}
{"smiles": "Cn1cc(CN2CC[C@@H]3O[C@H](C(=O)N4CCOCC4)C[C@@H]32)cn1", "cytotoxicity at 10 µM": -8.08}
{"smiles": "O=C(N[C@@H]1CN(Cc2ccc3c(c2)OCO3)[C@@H]2CCCO[C@@H]21)C1CC1", "cytotoxicity at 10 µM": 2.06}
{"smiles": "Cc1cc(-c2ccc(=O)n(CCNC(=O)C3CC3)n2)c(C)o1", "cytotoxicity at 10 µM": -10.2}
{"smiles": "CC(=O)N1CCC(C(=O)c2cnn(-c3ccccc3)c2N)C1", "note": "(centres undefined)", "cytotoxicity at 10 µM": 5.54}
{"smiles": "Cc1ncc(-c2ccncc2)c(C2CCN(C(=O)c3ccco3)CC2)n1", "cytotoxicity at 10 µM": 4}
{"smiles": "CNC(=O)C1CN(Cc2cc(C)on2)CCN(C(C)=O)C1", "note": "(centres undefined)", "cytotoxicity at 10 µM": -3.02}
{"smiles": "CC1(C(=O)N2CCN(C3CCCC3)CC2)CNCCO1", "note": "(centres undefined)", "cytotoxicity at 10 µM": 6.26}
{"smiles": "COC(=O)c1c(C(F)(F)F)cnc(OC)c1Cl", "cytotoxicity at 10 µM": 7.03}
{"smiles": "Cc1noc(CN(CCO)Cc2cc(Br)ccc2F)n1", "cytotoxicity at 10 µM": 2.2}
{"smiles": "O=S1(=O)CCC(c2nnc(-c3cnc4onc(C5CCCC5)c4c3)o2)C1", "note": "(centres undefined)", "cytotoxicity at 10 µM": 1.84}
{"smiles": "COCCCN1Cc2cccc(NC(=O)C(C)(C)C)c2C1", "cytotoxicity at 10 µM": 2.06}
{"smiles": "CCC(C)NC(=O)Nc1cccc(OCCCC#N)c1", "note": "(centres undefined)", "cytotoxicity at 10 µM": -2.01}
{"smiles": "Cn1cc(C(=O)CC2CCCN2C(=O)c2ccc3[nH]ncc3c2)cn1", "note": "(centres undefined)", "cytotoxicity at 10 µM": -2.53}
{"smiles": "CN(C)C(C(=O)NCC1(O)CCCCC1)c1c(F)cccc1F", "note": "(centres undefined)", "cytotoxicity at 10 µM": -5.52}
{"smiles": "O=S(=O)(c1c(F)cccc1F)N1CCCC1c1nnc2n1CCCCC2", "note": "(centres undefined)", "cytotoxicity at 10 µM": 11.2}
{"smiles": "CCC(Nc1nc(C(F)(F)F)nc2ccccc12)C(=O)O", "note": "(centres undefined)", "cytotoxicity at 10 µM": 3.75}
{"smiles": "N#Cc1ccc(CNC(=O)NC2CCCN(c3ncccn3)C2)cc1", "note": "(centres undefined)", "cytotoxicity at 10 µM": 5.38}
{"smiles": "CC(OCCCNC(=O)c1cccnc1O)c1ccccc1", "note": "(centres undefined)", "cytotoxicity at 10 µM": 4.88}
{"smiles": "CN(CCNc1cc(N2CCCC2CO)ncn1)Cc1ccccc1", "note": "(centres undefined)", "cytotoxicity at 10 µM": 15.7}
{"smiles": "c1ccc(-c2nc(CN3CCn4c(nnc4C4CC4)C3)no2)cc1", "cytotoxicity at 10 µM": -3.47}
{"smiles": "CN1CCN(C(=O)C2CCCN2c2ncnc3ccsc23)CC1", "note": "(centres undefined)", "cytotoxicity at 10 µM": 9.19}
{"smiles": "COc1cc(C)nc(N2CCN(C(C)c3nc(C4CC4)no3)CC2)n1", "note": "(centres undefined)", "cytotoxicity at 10 µM": 1.46}
{"smiles": "O=C(NCCNC(=O)c1ccc(Br)cc1)c1ccc(O)cc1", "cytotoxicity at 10 µM": -0.988}
{"smiles": "Cc1cc(C(=O)N2CCCC(N3CCNC3=O)C2)nn1C(C)(C)C", "note": "(centres undefined)", "cytotoxicity at 10 µM": -1.44}
{"smiles": "CCOc1ccc(C(=O)N(C)C)cc1NC(=O)c1ccsc1", "cytotoxicity at 10 µM": -0.12}
{"smiles": "O=C(C1CCCOC1)N1CCCc2ccccc21", "note": "(centres undefined)", "cytotoxicity at 10 µM": 10.1}
{"smiles": "O=S(=O)(NC1CCC2(CC1)OCCO2)c1cccc(Br)c1", "cytotoxicity at 10 µM": -5.65}
{"smiles": "Cc1csc(NC(=O)NCCCN2CCC(C(N)=O)CC2)n1", "cytotoxicity at 10 µM": 2.48}
{"smiles": "CCC(C)NS(=O)(=O)Cc1cccc(NC(=O)C2=CCCC2)c1", "note": "(centres undefined)", "cytotoxicity at 10 µM": -0.217}
{"smiles": "CC(C)(C)OC(=O)N1CCN(S(=O)(=O)CCCC#N)C2(CCCCC2)C1", "cytotoxicity at 10 µM": -6.1}
{"smiles": "Cc1noc2ncc(S(=O)(=O)Nc3cc(C(C)(C)C)n[nH]3)cc12", "cytotoxicity at 10 µM": 3.26}
{"smiles": "CCS(=O)(=O)CCNC(=O)NCc1ccccc1-n1cccn1", "cytotoxicity at 10 µM": 4.87}
{"smiles": "CCOc1ccc(C#N)cc1NC(=O)N1CCCC(NC(=O)CC)C1", "note": "(centres undefined)", "cytotoxicity at 10 µM": 0.711}
{"smiles": "O=C(CCCn1cncn1)NC1(c2ccccc2)CCC1", "cytotoxicity at 10 µM": -11.5}
{"smiles": "Cc1cccc(N2CCN(C(=O)CN3CCN(CCO)CC3)CC2)c1", "cytotoxicity at 10 µM": -15.5}
{"smiles": "CC(C)Cc1cc(C(=O)NCc2nnc[nH]2)[nH]n1", "cytotoxicity at 10 µM": -2.95}
{"smiles": "COc1ccccc1-c1ncc(CN2CCCC(CCC(N)=O)C2)s1", "note": "(centres undefined)", "cytotoxicity at 10 µM": -6.34}
{"smiles": "CC(C)(C)c1ncc(C(=O)N2CCN(C(=O)c3ccc[nH]3)CC2)c(O)n1", "cytotoxicity at 10 µM": -6.74}
{"smiles": "CCN(CCOc1ccc(F)cc1)C(=O)c1ccncc1Cl", "cytotoxicity at 10 µM": -3.35}
{"smiles": "COc1cccc2c1OCC(CNC(=O)Cc1csc(C(C)=O)c1)C2", "note": "(centres undefined)", "cytotoxicity at 10 µM": -146}
{"smiles": "Cc1ccc(C#N)c(N2CCC3(CCCN(C4CCOCC4)C3=O)C2)n1", "note": "(centres undefined)", "cytotoxicity at 10 µM": -125}
{"smiles": "CC(C)Oc1cc(N2CC[C@@H](N3CCOCC3)[C@H](O)C2)nc(N)n1", "cytotoxicity at 10 µM": -2.32}
{"smiles": "CCn1c(C2CCCN(Cc3ccc4ccccc4n3)C2)nn(C)c1=O", "note": "(centres undefined)", "cytotoxicity at 10 µM": 0.687}
{"smiles": "CCCn1ncc(C(=O)N2CCN(C3Cc4ccccc4C3)CC2)c1C", "cytotoxicity at 10 µM": -139}
{"smiles": "O=C(C1CC1)N1CCCN(c2ncnc3c2CCNCC3)CC1", "cytotoxicity at 10 µM": 5.52}
{"smiles": "O=C(N[C@@H]1CCCNC1)C1(Oc2ccc(Cl)cc2)CCNCC1", "cytotoxicity at 10 µM": -4.73}
{"smiles": "O=C(O)CNc1cc(-c2cc(C(=O)NC3CC3)ccn2)c2cc[nH]c2n1", "cytotoxicity at 10 µM": -5.2}
{"smiles": "CN(CC(C)(C)C)c1ccc(C(=O)NCCCc2ccccn2)cn1", "cytotoxicity at 10 µM": -49.1}
{"smiles": "CCC1CN(C(=O)c2cccnc2O)CCC(=O)N1Cc1ccccc1", "note": "(centres undefined)", "cytotoxicity at 10 µM": 3.65}
{"smiles": "CC1(C(=O)NCc2cccnc2Oc2ccc(F)cc2F)CCCNC1", "note": "(centres undefined)", "cytotoxicity at 10 µM": -5.68}
{"smiles": "Cc1ccc([C@@H]2CN(C(=O)c3ccc[nH]3)C[C@H]2NC(=O)C2CC2)cc1", "cytotoxicity at 10 µM": -21.5}
{"smiles": "COc1c(C2CCCN2C(=O)c2csc(C3CC3)n2)c(C)nn1C", "note": "(centres undefined)", "cytotoxicity at 10 µM": 4.53}
{"smiles": "O=C(CCOc1ccccc1F)N1CCCCC1Cn1cccn1", "note": "(centres undefined)", "cytotoxicity at 10 µM": -4.47}
{"smiles": "CCn1ccnc1CN1CCCN(C(=O)c2cnn(C)c2)CC1", "cytotoxicity at 10 µM": -7.25}
{"smiles": "Cc1cc(C)c(CNC(=O)N2CCN(c3ccncc3)CC2)c(=O)[nH]1", "cytotoxicity at 10 µM": -3.57}
{"smiles": "Cc1ccccc1C(=O)Nc1cnn(CCN2CCOCC2)c1", "cytotoxicity at 10 µM": -11.7}
{"smiles": "O=C(c1cnc(-c2cnccn2)s1)N1CCCC1Cn1cccn1", "note": "(centres undefined)", "cytotoxicity at 10 µM": -3.99}
{"smiles": "O=C(CCOCC(F)(F)F)N1CCCC1c1noc(C2CC2)n1", "note": "(centres undefined)", "cytotoxicity at 10 µM": 0.111}
{"smiles": "c1ccc(-c2noc(CN3CCOC(Cn4cccn4)C3)n2)nc1", "note": "(centres undefined)", "cytotoxicity at 10 µM": -15}
{"smiles": "C[C@@H](NC(=O)c1cccs1)c1onc(-c2cccnc2)c1C(=O)O", "cytotoxicity at 10 µM": 6.09}
{"smiles": "Cc1nc(Nc2cnccn2)cc(C2CN(C(C)C)C2)n1", "cytotoxicity at 10 µM": -27.1}
{"smiles": "CN(C)CCN1CCCC12CCN(C(=O)c1ccco1)CC2", "cytotoxicity at 10 µM": 1.49}
{"smiles": "Cc1ccc(CN2C[C@@H]3[C@@H](C(=O)NCC4CC4)CCS(=O)(=O)[C@@H]3C2)cc1", "cytotoxicity at 10 µM": -4}
{"smiles": "CCO[C@H]1CO[C@@]2(CCN(Cc3ccc4c(c3)OCO4)C2)C1", "cytotoxicity at 10 µM": 0.493}
{"smiles": "COc1ccc(CN2C[C@@H](OCc3csc(C)n3)[C@H]3COC[C@H]32)cc1", "cytotoxicity at 10 µM": -17.3}
{"smiles": "CC(NCc1cccc(C#N)c1)c1ccccn1", "note": "(centres undefined)", "cytotoxicity at 10 µM": -9.61}
{"smiles": "CCOCC1CN(Cc2cccnc2)Cc2nn(C)cc21", "note": "(centres undefined)", "cytotoxicity at 10 µM": -81.6}
{"smiles": "Cc1noc(C)c1CN1CCOC2(CCCN(c3ncccn3)C2)C1", "note": "(centres undefined)", "cytotoxicity at 10 µM": 8.27}
